# Only some compounds are listed: those with a hit (about 2.4% of all), similar ones and a draw of the others.
# CSN deneddyl inh – inhibitors of CSN-mediated cullin deneddylation, primary screen, biochemical, fluorescence polarization, uHTS; hit rate 0.38% among 360,000; COP9 signalosome complex subunit 5 (Homo sapiens), Q92905; inhibition, % at 12.5 µM; AID 651999, 2013; Purified CSN, SCF-Nedd8-OG deneddylation;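 active = pattern-corrected inhibition above about 35%, with an unprinted fluorescence ratio check between 0.5 and 1.5, limit read from the data, passing the limit was not always enough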;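 note: 0% = enzyme with substrate and 100% = substrate without enzyme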
# Target sequence (Q92905 whole entry, looked up, one chain of several): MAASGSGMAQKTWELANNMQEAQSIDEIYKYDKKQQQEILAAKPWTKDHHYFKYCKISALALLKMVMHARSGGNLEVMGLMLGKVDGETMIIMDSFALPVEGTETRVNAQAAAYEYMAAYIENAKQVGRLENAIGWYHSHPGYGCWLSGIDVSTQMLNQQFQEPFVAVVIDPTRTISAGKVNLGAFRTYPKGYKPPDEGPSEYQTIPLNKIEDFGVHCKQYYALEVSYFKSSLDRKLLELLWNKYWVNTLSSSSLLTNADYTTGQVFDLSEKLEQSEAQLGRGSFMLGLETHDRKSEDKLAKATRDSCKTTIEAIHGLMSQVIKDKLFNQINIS
#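 Assay system: purified human Csn5 enzyme expressed in HEK293T cells; Input: 0.24 nM Csn5 enzyme, final concentration; Reagent: 10 nM SCFSkp2-Nedd8OG; Compound dosing: 12.5 µM single point; Times: reaction 90 min, room temperature; Technique: fluorescence polarization readout.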
# HNF4A DNA FP – change in binding of human HNF4A to DNA, primary screen, biochemical, fluorescence polarization, FITC-DNA; 1 h; AID 1224865, 2016; activity change, % at 10 µM; hit rate 0.3% among 360,000; in the data active = activity change above about 30%, passing the limit was not always enough
# Neddyl block – inhibitors of cullin neddylation, primary screen, biochemical, TR-FRET, uHTS, NAE and Ubc12; NEDD8-conjugating enzyme Ubc12 (Homo sapiens) + NEDD8-activating enzyme E1 regulatory …; inhibition, % at 25 µM; hit rate 0.58% among 360,000; AID 651699, 2012; in the data active = inhibition above about 36%
# PREPL inhibitor – PREPL enzyme inhibitors, primary screen, biochemical, fluorescence polarization | Prolyl endopeptidase-like (Homo sapiens), Q4J6C6 | recombinant PREPL, fluorescence polarization activity-based probe | inhibition, % at 5.96 µM | hit rate 0.68% among 320,000;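 note: 0% = enzyme with DMSO and 100% = wells lacking enzyme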
# Tb MetRS inh – T. brucei MetRS inhibitors, primary screen, biochemical, luminescence; purified T. brucei MetRS, ATP depletion, Kinase-Glo luminescence; AID 624268, 2012; methionyl-tRNA synthetase (Trypanosoma brucei brucei); inhibition, % at 11.9 µM; hit rate 0.4% among 360,000;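 active = inhibition above a per-plate cutoff of the control wells' mean inhibition plus 3 SD, cut at about 5.5% in these data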;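 note: 0% = DMSO wells median and 100% = median of wells with control inhibitor compound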
#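 Assay system: T. brucei methionyl-tRNA synthetase, purified | Medium: HEPES buffer with MgCl2, KCl, DTT, spermine, BSA, pyrophosphatase | Compound: 11.9 µM single point | Incubation: 15 min enzyme-compound preincubation, 2 h reaction, 10 min detection, 25 °C | Measured by: Kinase-Glo luciferase luminescence reporting remaining unconsumed ATP | Measure: % inhibition normalized to control-well medians | Replication: Singlicate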
# Rpn11 inh – Rpn11 (PSMD14) deubiquitinase inhibitors, primary screen, biochemical, fluorescence polarization, uHTS; hit rate 0.59% among 360,000; inhibition, % at 20 µM; human 26S proteasome, Ub4-pepOG fluorescence polarization; 20S core pre-blocked with epoxomicin;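 active = inhibition at 20 µM, scaled to each plate's controls, above about 33%, limit read from the data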
# Target sequence (O00487 whole entry, looked up): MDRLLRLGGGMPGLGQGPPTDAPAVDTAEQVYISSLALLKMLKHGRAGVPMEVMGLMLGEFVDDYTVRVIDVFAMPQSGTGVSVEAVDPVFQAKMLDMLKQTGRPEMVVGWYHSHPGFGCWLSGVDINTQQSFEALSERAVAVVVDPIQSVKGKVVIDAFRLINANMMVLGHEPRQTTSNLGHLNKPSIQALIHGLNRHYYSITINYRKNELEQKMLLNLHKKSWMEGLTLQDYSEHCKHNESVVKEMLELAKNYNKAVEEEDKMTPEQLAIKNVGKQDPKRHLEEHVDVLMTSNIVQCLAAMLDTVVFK
# PREPL confirm – human PREPL enzyme inhibitors, confirmation, biochemical, fluorescence polarization. shares compounds with PREPL inhibitor. recombinant PREPL, fluorescence polarization activity probe. inhibition, % at 5.96 µM. hit rate 67% among 2,000;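 note: 0% = protein with DMSO and 100% = wells lacking protein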
# Starred values were filed as active, the others as inactive; i = inactive; nt = not tested or not shown. Cut-off read from the data, not from the text of the source, unless noted: active = inhibition above about 43%; inactive = the rest.
SMILES,CSN deneddyl inh,HNF4A DNA FP,Neddyl block,PREPL inhibitor,Tb MetRS inh,Rpn11 inh,PREPL confirm
COc1ccc2[nH]c3c(N4CCc5ccccc5C4)ncnc3c2c1,1,0,nt,60*,2,1,56*
COCCNC(=O)C1(C)CCCN(C(=O)c2ccco2)C1 (centres undefined),2,-3,1,nt,0,-3,nt
CC(C)N=c1cc2n(-c3ccc(Cl)cc3)c3ccccc3nc-2cc1Nc1ccc(Cl)cc1,-75,-90,6,45*,-1,-142,48*
CNC(=O)c1ccc(-c2sc3nc(N4CCOCC4)c4c(c3c2N)CCCC4)o1,14,2,nt,48*,0,6,32
Cc1ccc2nc(NCc3ccccc3)c(C=NCc3ccccc3)c(=O)n2c1,4,1,18,-2,0,-2,nt
COc1ccc2c(c1)C(SCC(=O)NCCc1ccc(Cl)cc1)CC(C)(C)O2 (centres undefined),17,-3,-8,41,2,2,nt
CC1=Nc2ccccc2/C1=C\c1sc(Nc2ccc(C)cc2)nc1O,-3,6,15,52*,0,19,46*
O=C(OC1CC2CC1[C@H]1CCCCN1C2=O)N1CCN(C(=O)c2ccccc2)CC1 (some centres undefined),-5,2,-1,nt,0,nt,nt
O=C(NC1CCCc2ccccc21)c1c(F)cccc1Cl (centres undefined),5,4,4,0,0,6,nt
O=C(c1[nH]c(C(F)(F)F)nc1-c1ccccc1)N1CCC2(CC1)C(=O)NCN2c1ccccc1,4,6,1,nt,0,-4,nt
Cn1nc(NC(=O)C(F)(F)F)c2ncc(-c3ccccc3)nc21,3,3,-17,nt,0,3,nt
CCCn1c2ccccc2c2cnn(CC(=O)NC3CCCC(C)C3C)c(=O)c21 (centres undefined),5,-3,-7,-3,0,-5,nt
CC(C)(C)n1cnc2cc(NCc3ccc(Br)cc3)ccc21,7,4,11,54*,-1,-6,63*
O=C(NC1CCCC1)c1cnn2c(C(F)(F)F)cc(-c3ccco3)nc12,2,3,36,5,0,1,nt
CC(=O)N[C@H]1[C@H]([C@H](O)[C@H](O)CO)O[C@](O)(C(=O)O)C[C@@H]1O,-4,4,-15,nt,-1,11,nt
OC[C@@H]1CN(Cc2ccccc2)C[C@H](n2cnc3c(N4CCN(c5ccccc5)CC4)ncnc32)O1,4,-2,18,nt,0,-7,nt
COC(=O)C1=C(NC(=O)COc2ccc3ccccc3c2)CCS1,-13,0,14,58*,0,-4,41
Cc1ccc(Nc2nc(NCc3ccco3)c3ccccc3n2)cc1,0,7,nt,57*,0,5,45*
Cc1ccc(Cl)cc1-c1cc(C(=O)NCC2CCCCC2)[nH]n1,-2,2,-14,nt,0,-1,nt
Oc1sc(C=Nc2ccc(F)cc2)c2ccccc12,12,36*,13,51*,0,nt,51*
COc1ccc(N2CCN(c3ncnc4c3[nH]c3ccccc34)CC2)cc1,-2,-5,7,52*,2,0,46*
CN1CCN(C(=O)C2=C[C@@H](c3ccccc3)C[C@@H](OCc3ccc(CO)cc3)O2)CC1,-4,-1,-25,46*,0,-2,49*
CCN(CC)CCN1c2ccccc2Sc2ccc3ccccc3c21,4,5,31,46*,-1,-18,37
Brc1ccc(C=Nc2ccc(Nc3ccccc3)cc2)s1,2,0,-28,99*,-1,11,13
COc1ccc(Cc2c(-c3ccc(OC)c(OC)c3)nc3cc(C)c(Br)c(C)n23)c(C)c1,0,0,-24,nt,3,nt,nt
SMILES,CSN deneddyl inh,HNF4A DNA FP,Neddyl block,PREPL inhibitor,Tb MetRS inh,Rpn11 inh,PREPL confirm
O=C(C1=C[C@@H](c2ccc3c(c2)OCO3)C[C@@H](OCc2ccc(CO)cc2)O1)N1CCOCC1,-1,1,-19,50*,0,-2,44*
c1ccc(-c2nc(NCc3ccco3)c3ccccc3n2)nc1,-1,-2,4,47*,0,6,47*
Cc1ccc(Cc2c(-c3ccco3)nc3c(C)cc(Br)cn23)cc1,18,7,i,nt,0,22,nt
CC(=O)O/N=C/c1c(NCc2ccccc2)nc2c(C)cccn2c1=O,2,-1,32,-18,1,-11,nt
CC1CCN(C(=O)CCC(=O)Nc2ccc([N+](=O)[O-])cc2)CC1,1,1,-13,nt,0,-4,nt
COc1cccc(/C=C2\SC(=S)N(c3cccnc3)C2=O)c1OC,0,2,-11,5,2,4,nt
O=C(C[C@H]1C(=O)N(CCc2ccccc2)C[C@@H]1Cc1ccccc1)Nc1ccccc1,-1,-3,-4,2,0,5,nt
Cc1cc(/C=C(/C#N)c2nc3ccccc3[nH]2)c(C)n1-c1cccc([N+](=O)[O-])c1,-1,-2,-9,44*,-1,2,39
CN(Cc1ccccc1)C(=O)c1ccc(NC(=O)C2CCCN(C(=O)OC(C)(C)C)C2)cc1 (centres undefined),3,5,-8,0,0,6,nt
CCN1/C(=C/c2ccc3ccccc3[n+]2CC)C=Cc2ccccc21,23,44*,i,47*,-2,21,49*
Cc1ccc(-n2nc3c(N4CCC(C(=O)NCCc5cccs5)CC4)nnc(C)c3c2C)cc1,-1,7,-10,31,0,26,nt
O=C(Nc1ccc(F)cc1)c1ccc2ncsc2c1,3,-1,9,19,-1,-13,nt
CCC(CO)Oc1cc(NCc2ccc(F)cc2)c2ncn(C(C)C)c2c1 (centres undefined),0,9,-9,50*,0,7,14
